Test results from ChEMBL document CHEMBL4715860 (J Med Chem, 2020).
Activity calls are given as the source filed them. No cut-off for these calls is given here.

Columns and labels:
[1] = Intrinsic clearance in Sprague-Dawley rat hepatocytes assessed per million cells at 5 uM incubated for 3 hrs by LC-MS analysis; assay type: ADME, cell-based, Hepatocyte; conditions: read-out: CLH
Outline: (§1)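 Cryopreserved primary hepatocytes in suspension from CD-1 mouse, Sprague-Dawley rat, Beagle dog and human. Compound at 5 μM final (from 10 mM DMSO stock). Samples taken at 0, 15, 60, 90 and 180 min and quenched with ACN plus internal standard. Parent quantified by LC-MS. Hepatocyte-free medium incubations served as negative control; 7-ethoxycoumarin as positive control. Duplicate; CLint per 10^6 cells and t1/2.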

[2] = Metabolic stability in Beagle dog hepatocytes assessed as half-life at 5 uM incubated for 3 hrs by LC-MS analysis; assay type: ADME, cell-based, Canis lupus familiaris, Hepatocyte; outline: as §1
[3] = AUC (0 to 8 hrs) in male Sprague-Dawley rat plasma at 5 mg/kg, po; assay type: ADME, organism-based; set-up: time < 8 hr, route oral, dose 5 mg/kg
Outline: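 Male Sprague Dawley rats, single oral dose of 5 mg/kg. Plasma and brain concentrations measured over 8 h, n = 3, mean ± SEM; AUC0−8 computed from the time course.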

Rattus norvegicus = assay: In vivo inhibition of PI3Kalpha Sprague-Dawley rat assessed as increase in plasma insulin concentration at 5 mg/kg, po measured after 8 hrs by ELISA; assay type: functional, organism-based
Outline: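 Male Sprague Dawley rats dosed orally at 5 mg/kg; plasma insulin and glucose followed over time against vehicle, n = 3, mean ± SEM.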

[4] = Cmax in C57BL/6J mouse plasma at 10 mg/kg, po administered as single dose by mass spectrometry based UHPLC analysis; assay type: ADME, organism-based; set-up: route oral, dose 10 mg/kg
Outline: (§2)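 Female C57BL/6J mice, one oral dose of 10 mg/kg in 20% Captisol; plasma and brain levels over time, n = 3 per time point (mean).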

[5] = AUC (0 to 8 hrs) in C57BL/6J mouse plasma at 10 mg/kg, po administered as single dose by mass spectrometry based UHPLC analysis; assay type: ADME, organism-based; set-up: time < 8 hr, route oral, dose 10 mg/kg; outline: as §2
[6] = Cmax in C57BL/6J mouse plasma at 10 mg/kg, po administered once a day for 4 consecutive days by mass spectrometry based UHPLC analysis; assay type: ADME, organism-based; set-up: route oral, dose 10 mg/kg, time 4 day
Outline: (§3)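 Female C57BL/6J mice given 10 mg/kg p.o. in 20% Captisol once daily for 4 consecutive days. Plasma and brain sampled after the final dose on day 4, n = 3 per time point.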

[7] = Tmax in C57BL/6J mouse plasma at 10 mg/kg, po administered once a day for 4 consecutive days by mass spectrometry based UHPLC analysis; assay type: ADME, organism-based; conditions: time 4 day
Outline: (§4)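 Female C57BL/6J mice dosed orally at 10 mg/kg in 20% Captisol, either once or once daily for 4 days with sampling after the last dose on day 4. Plasma and brain concentrations followed over time. Tmax taken from at least 3 time points.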

[8] = Clearance in C57BL/6J mouse plasma at 10 mg/kg, po administered once a day for 4 consecutive days by mass spectrometry based UHPLC analysis; assay type: ADME, organism-based; conditions: time 4 day; outline: as §3
[9] = Tmax in C57BL/6J mouse brain at 10 mg/kg, po administered as single dose by mass spectrometry based UHPLC analysis; assay type: ADME, organism-based; outline: as §4
[10] = AUC (0 to 8 hrs) in C57BL/6J mouse brain at 10 mg/kg, po administered as single dose by mass spectrometry based UHPLC analysis; assay type: ADME, organism-based; set-up: time < 8 hr, route oral, dose 10 mg/kg; outline: as §2
[11] = Cmax in C57BL/6J mouse brain at 10 mg/kg, po administered once a day for 4 consecutive days by mass spectrometry based UHPLC analysis; assay type: ADME, organism-based; set-up: route oral, dose 10 mg/kg, time 4 day; outline: as §3
[12] = AUC (0 to 8 hrs) in C57BL/6J mouse plasma at 25 mg/kg, po administered as single dose by mass spectrometry based UHPLC analysis; assay type: ADME, organism-based; set-up: time < 8 hr, route oral, dose 25 mg/kg
Outline: (§5)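 One oral dose of 25 mg/kg to female C57BL/6J mice. Plasma and brain concentrations followed over time, n = 3 per time point (mean).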

[13] = Tmax in C57BL/6J mouse brain at 25 mg/kg, po administered as single dose by mass spectrometry based UHPLC analysis; assay type: ADME, organism-based
Outline: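 Female C57BL/6J mice given a single oral dose of 25 mg/kg. Plasma and brain levels followed over time (n = 3 per time point, mean). Tmax is the time of maximal concentration.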

[14] = Elimination half life in C57BL/6J mouse brain at 25 mg/kg, po administered as single dose by mass spectrometry based UHPLC analysis; assay type: ADME, organism-based; conditions: read-out: beta t1/2 (converted); outline: as §5
Mus musculus [15] = assay: In vivo inhibition of PI3Kalpha in C57BL/6J mouse assessed as increase in plasma glucose concentration at 25 mg/kg, po measured after 8 hrs by glucoseoxidase-peroxide coupled colorimetric assay; assay type: functional, organism-based
Outline: (§6)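 Female C57BL/6J mice given one oral dose (25 mg/kg); plasma insulin and glucose monitored over time, mean ± SEM.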

Mus musculus [16] = assay: In vivo inhibition of PI3Kalpha C57BL/6J mouse assessed as increase in plasma insulin concentration at 25 mg/kg, po measured after 8 hrs by ELISA; assay type: functional, organism-based; outline: as §6
Mus musculus [17] = assay: In vivo inhibition of mTORC2 signalling pathway in C57BL/6J mouse assessed as reduction in PKB/Akt phosphorylation at Ser473 in brain at 25 mg/kg, po incubated for 30 mins by Western blot analysis; assay type: functional, organism-based
Outline: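 Female C57BL/6J mice dosed at 25 mg/kg p.o.; cortex collected 30 min later and lysed. Equal protein run on SDS-PAGE and western blotted for pS6(Ser235/236), pPKB(Ser473) and α-tubulin, detected by HRP secondary antibodies and ECL. Signal expressed as % of control cortex, n = 3, mean ± SEM, unpaired t-test.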

Mus musculus [18] = assay: In vivo inhibition of mTORC1 signalling in C57BL/6J mouse assessed as reduction in RPS6 phosphorylation at S235/236 residue in brain at 25 mg/kg, po measured after 0.5 to 2 hrs by Western blot analysis; assay type: functional, organism-based; conditions: time 0.5-2 hrs
Outline: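 Time course in female C57BL/6J mice after 25 mg/kg p.o.: cortex taken at set time points and western blotted for pS6 and pPKB. Signals quantified against α-tubulin as % of control cortex; n = 3 per time point and n = 9 controls. Brain compound level measured in the same mice.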

hepatocyte CLint at 5 µM [1]: 5.3 µL/min/1e6 cells | half-life at 5 µM [2]: 490 min | AUC(0-t) at 8 h [3]: 2430 ng·h/mL | Cmax [4]: 1100 ng/mL | AUC(0-t) at 8 h [5]: 2940 ng·h/mL | Cmax [6]: 947 ng/mL | Tmax [7]: 30 min | CL/F [8]: 64.9 mL/min/kg | Tmax [9]: 30 min | AUC(0-t) at 8 h [10]: 4650 ng·h/mL | Cmax [11]: 1320 ng/mL | AUC(0-t) at 8 h [12]: 10300 ng·h/mL | Tmax [13]: 30 min | half-life [14]: 144 min
SMILES: C[C@@H]1COCCN1c1nc(-c2cnc(N)cc2C(F)F)nc(N2[C@H](C)COC[C@@H]2C)n1
inhibition (Rattus norvegicus): inactive | inhibition (Mus musculus [15]): inactive | inhibition (Mus musculus [16]): inactive | inhibition (Mus musculus [17]): Active | inhibition (Mus musculus [18]): Active
